Our source for the Ratio Ki and Ki values is ChEMBL document CHEMBL1139465, “Synthesis, molecular modeling studies, and selective inhibitory activity against monoamine oxidase of 1-thiocarbamoyl-3,5-diaryl-4,5-dihydro-(1H)- pyrazole derivatives” (J Med Chem, 2005).

pKi: −log10 of the molar value.

For experiment [1], the species on record is Bos taurus. The experiment can be described thus: Selectivity index, ratio of Ki for MAOB to Ki for MAOA in bovine brain mitochondria. The procedure, abridged:
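SI computed as Ki(MAO-B)/Ki(MAO-A). Both Ki values are from the fluorimetric kynuramine assay on bovine brain mitochondria, with isoforms isolated by L-deprenyl or clorgyline preincubation. Ki from Dixon plots; means of at least three experiments.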

The target of experiment [2] is T1, Amine oxidase [flavin-containing] B (Bos taurus, UniProt P56560).
T1 sequence (P56560 whole entry): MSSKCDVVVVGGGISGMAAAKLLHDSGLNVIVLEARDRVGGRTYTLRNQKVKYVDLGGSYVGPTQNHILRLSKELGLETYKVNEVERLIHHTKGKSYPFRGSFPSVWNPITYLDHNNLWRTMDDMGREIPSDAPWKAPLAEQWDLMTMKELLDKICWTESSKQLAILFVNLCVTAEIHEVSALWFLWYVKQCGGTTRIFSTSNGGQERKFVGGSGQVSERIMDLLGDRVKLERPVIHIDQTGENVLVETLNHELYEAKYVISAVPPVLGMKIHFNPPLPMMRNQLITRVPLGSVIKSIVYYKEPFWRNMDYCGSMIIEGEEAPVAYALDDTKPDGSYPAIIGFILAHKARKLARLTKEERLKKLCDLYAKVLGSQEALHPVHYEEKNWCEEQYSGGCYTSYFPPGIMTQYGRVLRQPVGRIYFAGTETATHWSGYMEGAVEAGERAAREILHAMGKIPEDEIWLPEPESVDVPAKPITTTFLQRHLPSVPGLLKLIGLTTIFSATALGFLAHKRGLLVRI
The experiment in a line: Inhibition of bovine brain mitochondria MAOB. The procedure, abridged: (§1)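 Beef brain mitochondria isolated per Basford, 6 mg/mL, in 0.25 M potassium phosphate pH 7.4. Preincubation 30 min at 38 °C with 0.5 µM L-deprenyl (MAO-A) or 0.05 µM clorgyline (MAO-B). Inhibitor in DMSO, […]. Kynuramine at four final levels, 5 µM–0.1 mM, 30 min at 38 °C. Perchloric acid stop, fluorimetric read. Ki from Dixon plots; ≥3 experiments in duplicate.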

The species named for experiment [3] is Bos taurus. The experiment can be described thus: Selectivity index, ratio of Ki for MAOA to Ki for MAOB in bovine brain mitochondria.
Experiment [4] addresses T2, Amine oxidase [flavin-containing] A (Bos taurus, UniProt P21398).
T2 sequence (P21398 whole entry): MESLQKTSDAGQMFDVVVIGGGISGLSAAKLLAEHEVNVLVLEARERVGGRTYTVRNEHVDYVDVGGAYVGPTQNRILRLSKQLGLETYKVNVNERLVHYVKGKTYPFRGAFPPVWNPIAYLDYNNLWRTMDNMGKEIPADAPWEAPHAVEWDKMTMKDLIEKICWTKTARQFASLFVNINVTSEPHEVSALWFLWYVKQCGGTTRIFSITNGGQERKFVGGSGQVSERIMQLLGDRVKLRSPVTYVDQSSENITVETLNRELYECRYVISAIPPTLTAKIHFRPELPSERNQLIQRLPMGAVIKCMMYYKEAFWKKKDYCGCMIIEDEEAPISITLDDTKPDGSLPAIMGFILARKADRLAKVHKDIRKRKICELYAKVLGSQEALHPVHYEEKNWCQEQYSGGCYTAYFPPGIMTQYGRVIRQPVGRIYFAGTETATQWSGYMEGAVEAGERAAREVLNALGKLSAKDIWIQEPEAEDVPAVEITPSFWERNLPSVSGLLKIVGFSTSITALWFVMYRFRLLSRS
The experiment in a line: Inhibition of bovine brain mitochondria MAOA. In outline: as §1

Usually pKi stands for the Ki on a negative log10 scale, so that one unit is a factor of ten. High values mean a low Ki, low ones a high Ki. Consider `Cc1ccc(C2CC(c3cccs3)=NN2C(N)=S)cc1` (stereo unspecified), for which the Ratio Ki in the experiment listed under Bos taurus [1] stood at 0.2; in the experiment listed under Bos taurus [3] it was 5. In addition, the figures for the pKi in experiment [2] and in experiment [4] were 8.00 and 7.30, respectively.

For the compound `Cc1ccc(C2=NN(C(N)=S)[C@H](c3ccc(Cl)cc3)C2)cc1`, the Ratio Ki stood at 0.02 in the experiment filed under Bos taurus [1] and 50 in the experiment filed under Bos taurus [3]. The results for the pKi in experiment [2] and in experiment [4] were 9.00 and 7.30, respectively.

As to `NC(=S)N1N=C(c2ccc(F)cc2)C[C@@H]1c1ccc(Cl)cc1`, the Ratio Ki was determined as 116 in the experiment listed under Bos taurus [1] and 0.008 in the experiment filed under Bos taurus [3]. The pKi in experiment [2] is 5.85; in experiment [4], 7.92.

For `Cc1ccc(C2=NN(C(N)=S)C(c3ccco3)C2)cc1` (stereo unspecified), the Ratio Ki in the experiment listed under Bos taurus [1] came out at 42.5; in the experiment listed under Bos taurus [3] it was 0.02. Moreover, the values for the pKi in experiment [2] and in experiment [4] were 6.77 and 8.40, respectively.

Take `Cc1ccc(C2CC(c3ccc(F)cc3)=NN2C(N)=S)cc1` (stereo unspecified): the Ratio Ki in the experiment listed under Bos taurus [1] amounted to 7.1; in the experiment listed under Bos taurus [3], 0.14. Also, the results for the pKi in experiment [2] and in experiment [4] were 7.30 and 8.15, respectively.

For the compound `NC(=S)N1N=C(c2ccc(F)cc2)CC1c1ccc(Cl)cc1` (stereo unspecified), the Ratio Ki is 166 in the experiment listed under Bos taurus [1] and 0.006 in the experiment filed under Bos taurus [3]. The results for the negative logarithm of the Ki (pKi) in experiment [2] and in experiment [4] were 6.00 and 8.22, respectively.

For the compound `NC(=S)N1N=C(c2cccs2)CC1c1cccs1` (stereo unspecified), the Ratio Ki worked out at 1.85 in the experiment filed under Bos taurus [1] and 0.54 in the experiment filed under Bos taurus [3]. The results for the pKi in experiment [2] and in experiment [4] were 7.30 and 7.57, respectively.

Regarding `Cc1ccc(C2=NN(C(N)=S)C(c3ccc(Cl)cc3)C2)cc1` (stereo unspecified), the Ratio Ki in the experiment listed under Bos taurus [1] came to 0.05; in the experiment listed under Bos taurus [3], 20.7. Also, the negative-log Ki (pKi) is 8.82 in experiment [2] and 7.51 in experiment [4].

Turning to `NC(=S)N1N=C(c2ccc(F)cc2)C[C@H]1c1ccc(Cl)cc1`, the Ratio Ki was 480 in the experiment filed under Bos taurus [1] and 0.002 in the experiment listed under Bos taurus [3]. Besides, the figures for the pKi in experiment [2] and in experiment [4] were 5.62 and 8.30, respectively.

Take `Cc1ccc(C2=NN(C(N)=S)C(c3ccc(C)cc3)C2)cc1` (stereo unspecified): the Ratio Ki amounted to 1.6 in the experiment filed under Bos taurus [1] and 0.6 in the experiment filed under Bos taurus [3]. Further, the pKi in experiment [2] was 8.00; in experiment [4], 8.22.

For `NC(=S)N1N=C(c2cccs2)CC1c1ccco1` (stereo unspecified), the results for the Ratio Ki in the experiment listed under Bos taurus [1] and in the experiment listed under Bos taurus [3] were 0.4 and 2.5, respectively. Also, the pKi is 7.70 in experiment [2] and 7.30 in experiment [4].

Take `Cc1ccc(C2=NN(C(N)=S)[C@@H](c3ccc(Cl)cc3)C2)cc1`: the results for the Ratio Ki in the experiment filed under Bos taurus [1] and in the experiment listed under Bos taurus [3] were 0.2 and 4.8, respectively. Also, the pKi is 8.57 in experiment [2] and 7.89 in experiment [4].

`NC(=S)N1N=C(c2cccs2)CC1c1ccc(Cl)cc1` (stereo unspecified): the Ratio Ki in the experiment filed under Bos taurus [1] came to 0.14; in the experiment listed under Bos taurus [3], 6.8. For the same compound, the pKi in experiment [2] is 8.22; in experiment [4], 7.39.

Take `NC(=S)N1N=C(c2ccc(F)cc2)CC1c1ccco1` (stereo unspecified): the Ratio Ki in the experiment listed under Bos taurus [1] was determined as 46.2; in the experiment listed under Bos taurus [3], 0.021. The values for the pKi in experiment [2] and in experiment [4] were 6.43 and 8.10, respectively.
